Experimental findings from ChEMBL document CHEMBL3585281, “Antibacterial Labdane Diterpenoids from Vitex vestita” (2015) are described below.

Structures are written as SMILES.

Common to all, as to type: functional
For experiment [1], the system named is MRC5. In words: Cytotoxicity against human MRC5 cells assessed as growth inhibition at 10^-5 M after 72 hrs by MTS assay relative to control. To be noted: MRC5, 72 h, read-out: GI. Summed up: (§1)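 Cells from ATCC; HCT-116 grown in RPMI 1640 and MRC5 in DMEM, each with 10% FCS and 1% glutamine, 37 °C, 5% CO2. Seeded at 2.5 × 10^3 cells/well, cultured 24 h, then exposed to compounds at 1 and 10 μM final for 72 h. MTS read-out, absorbance 490 nm; percent index from treated/control OD490 × 100, three experiments.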
(In general: Tetrazolium assays rely on reduction of a dye to a coloured formazan, in cell work by metabolically active cells.)

The test system of experiment [2] is MRC5. In words: Cytotoxicity against human MRC5 cells assessed as growth inhibition at 10^-6 M after 72 hrs by MTS assay relative to control. The conditions noted are these: MRC5, 72 h, read-out: GI. Summed up:
as §1

In experiment [3] the test system is HCT-116. Description: Cytotoxicity against human HCT116 cells assessed as growth inhibition at 10^-5 M after 72 hrs by MTS assay relative to control. To be noted: HCT-116, 72 h, read-out: GI. Summed up:
as §1

Experiment [4] relates to HCT-116. Description: Cytotoxicity against human HCT116 cells assessed as growth inhibition at 10^-6 M after 72 hrs by MTS assay relative to control. The conditions noted are these: HCT-116, 72 h, read-out: GI. The essentials: as §1

Turning to `C=C1C[C@@H](O)[C@H]2C(C)(C)CCC[C@]2(C)[C@H]1CCC1=CC(=O)OC1O` (stereo partly drawn), the inhibition of growth at 10 µM was determined as 28% in experiment [1] and 38% in experiment [3]. The inhibition of growth at 1 µM in experiment [2] was found to be 5%; in experiment [4], 0%.
Regarding `C=C1C[C@@H](O)[C@H]2C(C)(C)CCC[C@]2(C)[C@H]1C[C@H](O)C1=CC(=O)OC1O` (stereo partly drawn), the inhibition of growth at 10 µM in experiment [1] amounted to 0%; in experiment [3], 66%. For the same compound, the inhibition of growth at 1 µM in experiment [2] and in experiment [4] was 0% in each case.
